# V-ATPase pH = regulators of yeast V-ATPase proton transport; S. cerevisiae, pHLuorin cytosolic pH fluorescence; response, % at 10 µM; 350,000 compounds, 0.37% hits; in the data active = response mostly above about 7.3%, no sharp cut-off; inactive = mostly below about 5.4%; also: actives read high
# MPTP block = inhibitors of mitochondrial permeability transition pore; isolated mouse mitochondria, Ca2+ swelling absorbance, 30 min; inhibition, % at 10 µM; 360,000 compounds, 1.4% hits; AID 602449;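 active = inhibition of 50% or more, scaled per plate between neutral and stimulator controls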;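 also: 0% = DMSO wells given calcium and 100% = 1 mM EGTA wells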
# Hep lipid drop = hepatic lipid droplet formation modulation | AML12 mouse hepatocytes, oleate lipid droplets, BODIPY imaging | inhibition, % at 6.5 µM | 240,000 compounds, 0.4% hits | AID 1656;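 active = lipid droplet intensity inhibited by at least 50%, with more than 500 cells counted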
#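 Assay system: AML12 hepatocytes (mouse) / Also added: 100 µM oleic acid challenge / Times: overnight treatment with compound plus oleate / Detection: high-content imaging of BODIPY-stained droplets and DAPI nuclei / Evaluation: % inhibition of lipid droplet signal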
# aDG glyco act = alpha-DG glycosylation activation. Pro5-aDG cells, alpha-DG glycosylation AlphaScreen (IIH6); 0% Pro5, 100% B10-LARGE cell signal. activation, % at 10 µM. 360,000 compounds, 0.22% hits. AID 624168;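 active = activation of at least 8% versus controls, or a plate z-score of at least 8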;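 also: Pro5 are CHO cells carrying HIG-tagged alpha-DG that lacks glycosylation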
# ADAM17 inh = inhibits human ADAM17; recombinant ADAM17, EDANS/DABCYL FRET peptide cleavage; inhibition, % at 6.95 µM; 370,000 compounds, 0.83% hits; AID 720648;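 active = inhibition above the mean of compounds lying between control limits plus 3 SD, set per campaign, cut at about 8.5% in these data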;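 also: 0% = DMSO-only wells as the low control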
# Target sequence (P78536 215-824 limits assumed): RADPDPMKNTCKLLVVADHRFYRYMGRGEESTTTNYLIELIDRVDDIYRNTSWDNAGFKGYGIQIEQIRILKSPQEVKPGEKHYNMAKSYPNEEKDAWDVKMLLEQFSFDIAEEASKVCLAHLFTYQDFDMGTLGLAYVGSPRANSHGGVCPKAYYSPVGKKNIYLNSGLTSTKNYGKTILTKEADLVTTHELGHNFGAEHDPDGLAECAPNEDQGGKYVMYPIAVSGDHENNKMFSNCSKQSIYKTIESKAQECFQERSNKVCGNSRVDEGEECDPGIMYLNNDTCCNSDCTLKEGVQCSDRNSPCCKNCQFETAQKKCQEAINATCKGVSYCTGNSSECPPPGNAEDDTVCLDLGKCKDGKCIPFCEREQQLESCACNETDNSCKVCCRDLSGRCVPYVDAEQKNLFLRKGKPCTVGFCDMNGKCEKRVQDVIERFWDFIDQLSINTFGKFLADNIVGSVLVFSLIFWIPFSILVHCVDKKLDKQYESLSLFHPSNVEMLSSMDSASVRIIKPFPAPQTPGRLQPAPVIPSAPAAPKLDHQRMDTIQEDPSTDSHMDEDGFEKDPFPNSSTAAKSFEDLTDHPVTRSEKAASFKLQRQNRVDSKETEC
# ADAM10 inh = inhibitors of human ADAM10 | AID 720582 | inhibition, % at 7 µM | recombinant ADAM10, EDANS/DABCYL FRET peptide cleavage, 3 h | 370,000 compounds, 0.62% hits | O14672;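 active = inhibition above a per-campaign cutoff equal to the mean of compounds falling between control-based bounds plus 3 SD, cut at about 20% in these data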;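 also: 0% = DMSO wells while the 100% control is not disclosed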
# ADAM10 confirm = human ADAM10 inhibition, confirmation. shares compounds with ADAM10 inh. ADAM10 QFRET peptide cleavage, EDANS fluorescence. inhibition, % at 6.95 µM. 2,100 compounds, 1% hits. AID 743208;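 active = inhibition above about 20% chosen separately for each screening run, limit read from the data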;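 also: 0% = DMSO wells and 100% = marimastat wells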
# ADAM17 counter = counter-screen for ADAM10 exosite inhibitors: inhibitors of human ADAM17. shares compounds with ADAM10 inh. ADAM17 QFRET peptide cleavage, EDANS fluorescence. inhibition, % at 6.95 µM. 2,100 compounds, 0.5% hits;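 active = mean triplicate inhibition above the solvent-only control wells' mean plus 3 SD, cut at about 12% in these data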;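 also: 0% = DMSO wells and 100% = marimastat wells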
# ADAM10 counter = counter-screen for ADAM17 exosite inhibitors: inhibitors of human ADAM10; shares compounds with ADAM17 inh; recombinant ADAM10, EDANS/DABCYL FRET peptide cleavage, 3 h; inhibition, % at 6.95 µM; 2,900 compounds, 47% hits;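 active = mean inhibition over the triplicate runs exceeds the activity threshold set in the earlier primary screen, cut at about 20% in these data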;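 also: 0% = DMSO wells and 100% = marimastat wells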
# ADAM17 confirm = confirmation of inhibitors of human ADAM17; shares compounds with ADAM17 inh; recombinant ADAM17, EDANS/DABCYL QFRET peptide cleavage; inhibition, % at 6.95 µM; 2,900 compounds, 65% hits;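 active = mean inhibition across replicates above the hit cutoff set in the primary screen, cut at about 8.5% in these data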;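 also: 0% = DMSO wells and 100% = marimastat wells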
# Active calls of the source: *; nt = no result given. A selection: hits, their analogues and other compounds. The true share with any hit is near 3.1%.
SMILES,V-ATPase pH,MPTP block,Hep lipid drop,aDG glyco act,ADAM17 inh,ADAM10 inh,ADAM10 confirm,ADAM17 counter,ADAM10 counter,ADAM17 confirm
Cc1cc(NC(=O)c2ccccc2NS(=O)(=O)c2c(C)c(C)cc(C)c2C)no1,3.3,49.4,nt,0.0,-25.2,-71.3,nt,nt,nt,nt
CC(C)(C)NC(=O)CSc1nc2ccc(NC(=O)CSc3nnnn3Cc3ccccc3)cc2s1,0.2,10.3,-18.1,5.7*,9.8*,24.6*,5.2,1.8,22.3*,14.1*
CC(C)(C)OC(=O)NCCCC[C@H](NC(=O)c1nc[nH]c1C(=O)NCC(=O)OCc1ccccc1)C(=O)OC(C)(C)C,-0.8,0.9,-2.3,0.1,11.1*,23.7*,2.0,0.1,24.9*,17.9*
COc1ccc(/C=C/C(=O)NC2=NCCS2)c(OC)c1,nt,nt,nt,nt,-38.7,-149.8,nt,nt,nt,nt
CC(COc1ccc(Br)cc1)CN1CCC(C(O)(c2ccccc2)c2ccccc2)CC1 (stereo unspecified),nt,nt,nt,nt,5.8,-1.5,nt,nt,nt,nt
CN(Cc1ccccc1)C(=O)c1ccc(NC(=O)Cc2ccc(NC(=O)C3CCCN(C(=O)C4CCC4)C3)cc2)cc1 (stereo unspecified),-2.0,-1.0,nt,0.0,-0.4,1.5,nt,nt,nt,nt
O=C1CC(=C(c2ccccc2)c2ccccc2)C(=O)N1CCCCN1CCN(c2cccc(Cl)c2)CC1,2.2,11.7,4.2,-0.4,11.9*,31.8*,4.8,1.2,3.9,7.7
CCOC(=O)C1=CCN(S(=O)(=O)c2ccccc2Cl)C1c1ccc(Cl)c(Cl)c1 (stereo unspecified),nt,0.1,nt,0.1,15.1*,20.7*,5.9,1.6,8.0,3.7
CCC(C(=O)OCC(=O)c1c(N)n(CC(C)C)c(=O)n(C)c1=O)c1ccccc1 (stereo unspecified),6.4,2.3,nt,1.8,-6.7,-2.7,nt,nt,nt,nt
Cc1noc(C)c1COc1ccc(C(=O)OCC(=O)Nc2cccc(S(=O)(=O)N3CCOCC3)c2)cc1,-1.6,-8.4,-1.7,-0.1,11.3*,24.5*,3.1,0.4,29.0*,13.3*
Cc1cccc(Cn2cc(CN3CC(N4CCN(CCOC(=O)c5cc6ccccc6o5)CC4)CS3(=O)=O)nn2)c1 (stereo unspecified),nt,nt,nt,nt,-8.6,-13.0,nt,nt,nt,nt
COc1ccc(-c2nnc(-c3ccc(OCC(C)C)cc3)o2)cc1,-1.1,0.7,nt,0.3,-2.9,2.4,nt,nt,nt,nt
CCN(CC)S(=O)(=O)c1ccc(NC(=O)COC(=O)CCc2cc(OC)c(OC)c(OC)c2)cc1,-1.0,1.3,-1.0,-0.2,11.4*,28.1*,6.5,1.3,5.1,2.5
CCNC(=S)Nc1ccc(Oc2ccccc2)cc1,1.8,-4.0,nt,0.1,1.4,1.4,nt,nt,nt,nt
COc1ccc(CNC(=O)CN(Cc2ccc(Cl)cc2)S(=O)(=O)c2ccccc2)cc1,-4.4,-1.1,-41.8,0.6,18.1*,24.3*,1.0,0.2,18.9,14.3*
CCOc1ccc(NC(=O)CN2CCN(c3ccccc3C)CC2)cc1S(=O)(=O)N1CCCC1,-1.2,-1.3,nt,0.1,-2.7,-4.1,nt,nt,nt,nt
CCn1cc([N+](=O)[O-])c(C(=O)N2N=C(c3cccc4ccccc34)CC2c2ccccc2O)n1 (stereo unspecified),7.5,-12.9,19.2,0.3,9.3*,23.0*,6.9,1.8,29.1*,16.9*
O[C@H](COc1ccc(F)cc1)CN1CCC(C(O)(c2ccccc2)c2ccccc2)CC1,nt,nt,nt,nt,2.8,6.0,nt,nt,nt,nt
CC(C)CN1C(=O)c2ccc(C(=O)Nc3ccccn3)cc2C1=O,0.9,0.5,nt,-0.1,-3.8,-4.9,nt,nt,nt,nt
COc1ccccc1NC(=O)C12CC3CC(C1)CC(c1ccc(C)cc1)(C3)C2,-1.1,3.4,nt,0.1,-6.0,-9.5,nt,nt,nt,nt
Clc1ccc([C@H]2OC[C@@]3(CNCc4ccc5c(c4)OCO5)CS[C@H](c4ccc(Cl)cc4)N23)cc1,nt,nt,nt,nt,-2.6,2.1,nt,nt,nt,nt
Cc1ccc(NC(=O)c2nc[nH]c2C(=O)N[C@@H](C)C(=O)OC(C)(C)C)cc1,4.8,-1.0,nt,0.0,13.9*,27.3*,2.3,0.8,28.4*,12.4*
Cc1ccc(NC(=S)NC(=O)C2CCCCC2)c(Br)c1,-0.1,-1.0,nt,0.1,14.8*,33.3*,3.2,1.3,10.8,9.3*
Cc1nonc1C1CCCN1Cc1cn[nH]c1-c1ccc(-c2ccccc2)cc1 (stereo unspecified),-3.7,5.2,8.2,0.2,16.8*,33.2*,7.6,2.6,29.8*,18.9*
COc1ccc(-c2nnc(SCC(=O)N/N=C(\C)c3ccc(-c4ccccc4)cc3)n2-c2ccc(C)cc2)cc1,nt,nt,nt,nt,2.5,6.9,nt,nt,nt,nt
SMILES,V-ATPase pH,MPTP block,Hep lipid drop,aDG glyco act,ADAM17 inh,ADAM10 inh,ADAM10 confirm,ADAM17 counter,ADAM10 counter,ADAM17 confirm
Cc1cccc(Cn2cc(CN3CC(N(C)CCOC(=O)c4cc(C)cc(C)c4)CS3(=O)=O)nn2)c1 (stereo unspecified),nt,nt,nt,nt,3.9,3.0,nt,nt,nt,nt
C=CC(=O)N1C/C(=C/c2ccc(F)cc2)C(=O)/C(=C\c2ccc(F)cc2)C1,-2.2,-0.6,nt,-0.4,10.6*,20.2*,2.8,0.5,21.1*,14.2*
COc1ccc(CCNC(=O)c2cc(C(=O)c3cc(Cl)ccc3O)cn(CCc3ccc(OC)cc3)c2=O)cc1,3.2,30.5,-6.8,-0.9,-1.9,-5.6,nt,nt,nt,nt
CC(C)C[C@H](NC(=O)c1[nH]cnc1C(=O)N[C@@H](C)C(=O)OCc1ccccc1)C(=O)OCc1ccccc1,1.7,0.7,nt,0.5,11.5*,25.4*,9.6,2.8,40.1*,20.8*
C=CCNC(=O)COC(=O)c1ccc(Cl)c(S(=O)(=O)N(Cc2ccccc2)c2ccccc2)c1,-1.6,16.8,16.6,-0.4,11.6*,21.9*,2.4,1.7,29.4*,19.9*
COC(=O)[C@]12C[C@H](CC(=O)NCc3cccc(C(F)(F)F)c3)C(=O)N(Cc3ccco3)C1=C[C@H](C(C)(C)C)O[C@@H]2C,nt,nt,nt,nt,10.0*,21.9*,5.9,1.0,41.6*,20.9*
NC(=O)COC(=O)c1ccc(Cl)c(S(=O)(=O)N(Cc2ccccc2)c2ccc(Cl)cc2)c1,-3.1,4.1,-4.2,-0.2,10.3*,25.9*,7.8,2.1,24.3*,13.6*
COc1ccc(CNC(=O)CN(Cc2ccccc2)S(=O)(=O)c2ccc(Cl)cc2)cc1,5.9,1.8,-8.7,0.0,20.9*,28.9*,3.8,0.8,12.7,10.2*
O=C(CSc1nnc(COc2ccccc2)n1-c1ccc(Cl)cc1)Nc1ccccc1-c1ccccc1,nt,nt,nt,nt,12.9*,27.8*,5.6,2.1,19.4,13.8*
